Test system: not listed separately
Assay: Dose to reduce neuronal firing against 5-HT cells in rats (iv)
Assay type: functional
Conditions: Rattus norvegicus
Summary of the method: (§1)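 Male Sprague-Dawley rats (250-350 g) anaesthetised with chloral hydrate 400 mg/kg. Extracellular single-unit firing was recorded by glass microelectrode (pontamine sky blue in 2 M NaCl) from 5-HT cells in dorsal raphe or DA cells in substantia nigra pars compacta, with drug given iv. Cell sites were confirmed histologically by dye mark. ED50 is the dose inhibiting firing by 50%, in µg/kg ±SEM, with n animals.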

Row | Structure (SMILES) | ED50
1 | CCCN(CCC)[C@@H]1CCc2ccc3[nH]c(C(N)=O)cc3c2C1 | > 0.1 mg/kg
2 | CCCN(CCC)[C@H]1CCc2ccc3[nH]c(C(N)=O)cc3c2C1 | > 0.1 mg/kg
3 | CCCN(CCC)[C@@H]1CCc2cccc(O)c2C1 | 0.0016 mg/kg
4 | O=C1CC2(CCCC2)CC(=O)N1CCCCN1CCN(c2ncccn2)CC1 [BUSPIRONE] | 0.0154 mg/kg
5 | CCCN(CCC)[C@@H]1CCc2ccc3[nH]c(C#N)cc3c2C1 [U-92,016-A] | 0.0034 mg/kg

Test system: Felis catus
Assay: Dose required to completely shut off sympathetic nerve discharge in cat following intravenous administration
Assay type: functional
Conditions: not given

Row | Structure (SMILES) | ED50
6 | CCCN(CCC)[C@@H]1CCc2ccc3[nH]c(C#N)cc3c2C1 [U-92,016-A] | 0.03 mg/kg

Test system: Felis catus
Assay: Dose required to reduce sympathetic nerve discharge in cat following intravenous administration
Assay type: functional
Conditions: not given
Summary of the method: (§2)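 Mongrel cats (2.5-4.0 kg) anaesthetised with chloralose 80 mg/kg iv, in a stereotaxic frame, femoral artery and vein cannulated. SND was quantified by cumulative integration of slow waves, with a 1 h equilibration and baseline taken over the last 10 min. Cumulative iv doses of 0.01, 0.03, 0.1, 0.3 and 1.0 mg/kg were given every 20 min, each read 15-20 min post-dose. ED50 is the dose reducing SND to 50% of pretreatment (95% CI). Maximum decrease at 1 mg/kg is given as % control ±SEM.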

Row | Structure (SMILES) | ED50
7 | CCCN(CCC)[C@@H]1CCc2ccc3[nH]c(C(N)=O)cc3c2C1 | 0.19 mg/kg
8 | CCCN(CCC)[C@H]1CCc2ccc3[nH]c(C(N)=O)cc3c2C1 | 0.19 mg/kg
9 | O=C1CC2(CCCC2)CC(=O)N1CCCCN1CCN(c2ncccn2)CC1 [BUSPIRONE] | 0.08 mg/kg
10 | CCCN(CCC)[C@@H]1CCc2ccc3[nH]c(C#N)cc3c2C1 [U-92,016-A] | 0.017 mg/kg

Test system: Felis catus
Assay: Maximum decrease in sympathetic nerve discharge(SND) +/-SEM observed at 1 mg/kg dose in cat
Assay type: functional
Set-up: scale not given: the % may be the effect or the level left
Conditions: not given
Summary of the method: (§3)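 Chloralose-anesthetized mongrel cats (80 mg/kg iv), stereotaxic, femoral cannulation. SND integrated cumulatively; pretreatment value averaged over the last 10 min of a 1 h equilibration. Cumulative iv dosing from 0.01 up to 1.0 mg/kg every 20 min, read 15–20 min after each dose. Maximum SND decrease at 1 mg/kg expressed as % control (±SEM); n = 2–8 cats.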

Row | Structure (SMILES) | Control
11 | CCCN(CCC)[C@@H]1CCc2ccc3[nH]c(C(N)=O)cc3c2C1 | 0%

Test system: Felis catus
Assay: (§4) Maximum decrease in sympathetic nerve discharge(SND) observed at 1 mg/kg dose in cat
Assay type: functional
Set-up: scale not given: the % may be the effect or the level left
Conditions: not given
Summary of the method: as §3

Row | Structure (SMILES) | Control
12 | CCCN(CCC)[C@H]1CCc2ccc3[nH]c(C#N)cc3c2C1 | 0%
13 | CCCN(CCCCN1C(=O)CC(C)(C)CC1=O)[C@@H]1CCc2ccc3[nH]c(C(N)=O)cc3c2C1 | 22%
14 | CCCN(CC1CC1)[C@H]1CCc2ccc3[nH]c(C(N)=O)cc3c2C1 | 14%
15 | CCCN(CCCCN1C(=O)CC(C)(C)CC1=O)[C@@H]1CCc2ccc3[nH]c(C#N)cc3c2C1 | 0%
16 | CCCN(CCC)[C@H]1CCc2ccc3[nH]c(C(N)=O)cc3c2C1 | 10%
17 | CCCN(CC1CC1)[C@@H]1CCc2ccc3[nH]c(C(N)=O)cc3c2C1 | 43%
18 | O=C1CC2(CCCC2)CC(=O)N1CCCCN1CCN(c2ncccn2)CC1 [BUSPIRONE] | 43%
19 | CCCN(CCC)[C@@H]1CCc2ccc3[nH]c(C#N)cc3c2C1 [U-92,016-A] | 0%

Test system: Felis catus
Assay: as §4
Assay type: functional
Set-up: scale not given: the % may be the effect or the level left
Conditions: not given
Summary of the method: as §2

Row | Structure (SMILES) | Control
20 | CCCN(CCC)[C@@H]1CCc2cccc(O)c2C1 | 0%

Test system: not listed separately
Assay: Dose to reduce neuronal firing against DA cells (antagonist) in rats (iv)
Assay type: functional
Conditions: Rattus norvegicus

Row | Structure (SMILES) | ED50
21 | CCCN(CCC)[C@@H]1CCc2cccc(O)c2C1 | 0.74 mg/kg
22 | O=C1CC2(CCCC2)CC(=O)N1CCCCN1CCN(c2ncccn2)CC1 [BUSPIRONE] | 0.0113 mg/kg

Test system: not listed separately
Assay: Dose to reduce neuronal firing against DA cells in rats (iv)
Assay type: functional
Conditions: Rattus norvegicus
Summary of the method: as §1

Row | Structure (SMILES) | ED50
23 | CCCN(CCC)[C@@H]1CCc2ccc3[nH]c(C#N)cc3c2C1 [U-92,016-A] | 0.084 mg/kg

Biological target: D(2) dopamine receptor (Homo sapiens, UniProt P14416)
Sequence (P14416 whole entry): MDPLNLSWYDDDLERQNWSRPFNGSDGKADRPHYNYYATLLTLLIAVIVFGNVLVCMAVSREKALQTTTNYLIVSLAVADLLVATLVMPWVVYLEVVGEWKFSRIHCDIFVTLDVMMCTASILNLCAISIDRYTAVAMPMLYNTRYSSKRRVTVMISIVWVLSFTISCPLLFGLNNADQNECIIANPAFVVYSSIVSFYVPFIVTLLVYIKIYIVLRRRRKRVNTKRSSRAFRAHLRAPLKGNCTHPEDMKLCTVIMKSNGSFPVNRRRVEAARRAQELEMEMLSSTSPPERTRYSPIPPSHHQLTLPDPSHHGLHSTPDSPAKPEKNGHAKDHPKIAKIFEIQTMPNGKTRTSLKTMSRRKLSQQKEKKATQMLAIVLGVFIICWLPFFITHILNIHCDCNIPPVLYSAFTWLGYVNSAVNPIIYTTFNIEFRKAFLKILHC
Assay: Displacement of [3H]U-86170 from human D2-dopamine receptor expressed in CHO K1 cells
Assay type: cell-based
Conditions: not given

Row | Structure (SMILES) | Ki
24 | CCCN(CCC)[C@H]1CCc2ccc3[nH]c(C#N)cc3c2C1 | 896 nM
25 | CCCN(CCC)[C@@H]1CCc2ccc3[nH]c(C(N)=O)cc3c2C1 | 215 nM
26 | CCCN(CCCCN1C(=O)CC(C)(C)CC1=O)[C@@H]1CCc2ccc3[nH]c(C(N)=O)cc3c2C1 | 38 nM
27 | CCCN(CC1CC1)[C@H]1CCc2ccc3[nH]c(C(N)=O)cc3c2C1 | > 1000 nM
28 | CCCN(CCCCN1C(=O)CC(C)(C)CC1=O)[C@@H]1CCc2ccc3[nH]c(C#N)cc3c2C1 | 44 nM
29 | CCCN[C@@H]1CCc2ccc3[nH]c(C(N)=O)cc3c2C1 | 857 nM
30 | CCCN(CCC)[C@H]1CCc2ccc3[nH]c(C(N)=O)cc3c2C1 | > 1000 nM
31 | CCCN(CCCCN1C(=O)CC(C)(C)CC1=O)[C@H]1CCc2ccc3[nH]c(C(N)=O)cc3c2C1 | 914 nM
32 | CCCN(CC1CC1)[C@@H]1CCc2ccc3[nH]c(C(N)=O)cc3c2C1 | 389 nM
33 | CCCN(CCCCN1C(=O)CC(C)(C)CC1=O)[C@H]1CCc2ccc3[nH]c(C#N)cc3c2C1 | > 333 nM
34 | CCCN[C@H]1CCc2ccc3[nH]c(C(N)=O)cc3c2C1 | > 1670 nM
35 | CCCN(CCC)[C@@H]1CCc2ccc3[nH]c(C#N)cc3c2C1 [U-92,016-A] | 35 nM

Test system: Mus musculus
Assay: Dose required to obtain hypothermic effect in mice following subcutaneous administration
Assay type: functional
Conditions: sc
Summary of the method: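 Charles River mice (18–22 g), housed singly, given 0.1-mL sc injections at doses spaced in half-log intervals. Rectal temperature read 20 min after injection. Responders were those of four mice per dose that dropped >1.1 °C. ED50 by Spearman–Karber, with 95% confidence intervals.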

Row | Structure (SMILES) | ED50
36 | CCCN(CCC)[C@H]1CCc2ccc3[nH]c(C#N)cc3c2C1 | 1.3 mg/kg
37 | CCCN(CCC)[C@@H]1CCc2ccc3[nH]c(C(N)=O)cc3c2C1 | 0.6 mg/kg
38 | CCCN(CCCCN1C(=O)CC(C)(C)CC1=O)[C@@H]1CCc2ccc3[nH]c(C(N)=O)cc3c2C1 | 9.7 mg/kg
39 | CCCN(CC1CC1)[C@H]1CCc2ccc3[nH]c(C(N)=O)cc3c2C1 | 9.7 mg/kg
40 | CCCN(CCCCN1C(=O)CC(C)(C)CC1=O)[C@@H]1CCc2ccc3[nH]c(C#N)cc3c2C1 | 0.13 mg/kg
41 | CCCN[C@@H]1CCc2ccc3[nH]c(C(N)=O)cc3c2C1 | 2.3 mg/kg
42 | CCCN(CCC)[C@H]1CCc2ccc3[nH]c(C(N)=O)cc3c2C1 | 1 mg/kg
43 | CCCN(CCCCN1C(=O)CC(C)(C)CC1=O)[C@H]1CCc2ccc3[nH]c(C(N)=O)cc3c2C1 | 4.1 mg/kg
44 | CCCN(CC1CC1)[C@@H]1CCc2ccc3[nH]c(C(N)=O)cc3c2C1 | 2.3 mg/kg
45 | CCCN(CCCCN1C(=O)CC(C)(C)CC1=O)[C@H]1CCc2ccc3[nH]c(C#N)cc3c2C1 | 3.1 mg/kg
46 | CCCN[C@H]1CCc2ccc3[nH]c(C(N)=O)cc3c2C1 | 17.3 mg/kg
47 | CCCN(CCC)[C@@H]1CCc2cccc(O)c2C1 | 1 mg/kg
48 | O=C1CC2(CCCC2)CC(=O)N1CCCCN1CCN(c2ncccn2)CC1 [BUSPIRONE] | 3 mg/kg
49 | CCCN(CCC)[C@@H]1CCc2ccc3[nH]c(C#N)cc3c2C1 [U-92,016-A] | 0.04 mg/kg

Test system: Mus musculus
Assay: Maximum obtainable hypothermic effect up to 30 mg/kg dose in mice expressed as temperature decrease in degree Centigrade
Assay type: functional
Conditions: not given
Summary of the method: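 Mice (Charles River, 18–22 g) dosed sc in 0.1 mL at doses up to 30 mg/kg. Rectal temperature measured 20 min after injection. The mean maximum temperature drop at 20 min is recorded as a crude index of efficacy.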

Row | Structure (SMILES) | Temperature
50 | CCCN(CCC)[C@H]1CCc2ccc3[nH]c(C#N)cc3c2C1 | 6.3 °C
51 | CCCN(CCC)[C@@H]1CCc2ccc3[nH]c(C(N)=O)cc3c2C1 | 3.3 °C
52 | CCCN(CCCCN1C(=O)CC(C)(C)CC1=O)[C@@H]1CCc2ccc3[nH]c(C(N)=O)cc3c2C1 | 2.8 °C
53 | CCCN(CC1CC1)[C@H]1CCc2ccc3[nH]c(C(N)=O)cc3c2C1 | 3.3 °C
54 | CCCN(CCCCN1C(=O)CC(C)(C)CC1=O)[C@@H]1CCc2ccc3[nH]c(C#N)cc3c2C1 | 6.8 °C
55 | CCCN[C@@H]1CCc2ccc3[nH]c(C(N)=O)cc3c2C1 | 2.4 °C
56 | CCCN(CCC)[C@H]1CCc2ccc3[nH]c(C(N)=O)cc3c2C1 | 2.2 °C
57 | CCCN(CCCCN1C(=O)CC(C)(C)CC1=O)[C@H]1CCc2ccc3[nH]c(C(N)=O)cc3c2C1 | 2.2 °C
58 | CCCN(CC1CC1)[C@@H]1CCc2ccc3[nH]c(C(N)=O)cc3c2C1 | 4 °C
59 | CCCN(CCCCN1C(=O)CC(C)(C)CC1=O)[C@H]1CCc2ccc3[nH]c(C#N)cc3c2C1 | 3.9 °C
60 | CCCN[C@H]1CCc2ccc3[nH]c(C(N)=O)cc3c2C1 | 1.8 °C
61 | CCCN(CCC)[C@@H]1CCc2cccc(O)c2C1 | 4 °C
62 | O=C1CC2(CCCC2)CC(=O)N1CCCCN1CCN(c2ncccn2)CC1 [BUSPIRONE] | 1.9 °C
63 | CCCN(CCC)[C@@H]1CCc2ccc3[nH]c(C#N)cc3c2C1 [U-92,016-A] | 7.2 °C

Test system: Felis catus
Assay: Dose required to reduce sympathetic nerve discharge in cats following intravenous administration
Conditions: not given

Row | Structure (SMILES) | ED50
64 | CCCN(CCC)[C@H]1CCc2ccc3[nH]c(C#N)cc3c2C1 | 0.15 mg/kg
65 | CCCN(CCCCN1C(=O)CC(C)(C)CC1=O)[C@@H]1CCc2ccc3[nH]c(C(N)=O)cc3c2C1 | 0.41 mg/kg
66 | CCCN(CC1CC1)[C@H]1CCc2ccc3[nH]c(C(N)=O)cc3c2C1 | 0.4 mg/kg
67 | CCCN(CCCCN1C(=O)CC(C)(C)CC1=O)[C@@H]1CCc2ccc3[nH]c(C#N)cc3c2C1 | 0.01 mg/kg
68 | CCCN(CC1CC1)[C@@H]1CCc2ccc3[nH]c(C(N)=O)cc3c2C1 | 0.9 mg/kg
69 | CCCN(CCC)[C@@H]1CCc2cccc(O)c2C1 | 0.01 mg/kg

Source: ChEMBL document CHEMBL1126741 (J Med Chem, 1993)
